Reference: article PMC8796305 (ACS Central Science, 2022)

Assay: Human plasma stability assay
Format: in vitro ADME
Details: 37 °C
Summary of the method: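 Lyophilised human plasma reconstituted in sterile water, stored in aliquots at −80 °C, and thawed at room temperature (three aliquots per compound). Each aliquot spiked with test compound from a 2 mM DMSO stock; Angiotensin I as positive control. Incubated at 37 °C. Samples taken at […], quenched with water/acetonitrile, centrifuged (17 000g, 4 °C, 1 h), and supernatants concentrated.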

Angiotensin I (DRVYIHPFHL; Angiotensin-1; UniProt P01019 25-34, looked up)
Time to complete degradation in human plasma: ≤ 4 h
